Measurements from different studies.
Each line is one published result; the experiments were not run side by side.
P2RY14: P2Y purinoceptor 14 (P2RY14, Homo sapiens, UniProt Q15391)
Nuclear receptor subfamily 4 group A member 2: Nuclear receptor subfamily 4 group A member 2 (Homo sapiens, UniProt P43354)
CDPK1: Calcium-dependent protein kinase 1 (CDPK1, Plasmodium falciparum, UniProt P62344)

Structure (SMILES) | target | assay | system | setting | measurement | value
COc1ccc2oc(-c3ccc4nc(N)oc4c3)c/c(=N\c3ccccc3NC(=O)CCN)c2c1 | TGF-beta receptor type-1 (TGFBR1, Homo sapiens, UniProt P36897) | binding |  | 1 µM | remaining binding | 111%
O=C(N[C@@H](Cc1c[nH]c2ccccc12)C(=O)O)C1c2ccccc2Oc2ccccc21 | P2RY14 | cAMP, antagonist | HEK293 | 0.1 µM | inhibition | 18.9%
CN1C(C(=O)Nc2ccccn2)=C(O)c2sc(Cl)cc2S1(=O)=O | Nuclear receptor subfamily 4 group A member 2 | thermal stability, DSF |  | 100 µM | ΔTm | 0.18 °C
CCCCC(=O)Nc1ccc(-c2ccc3ncn(CCC)c(=O)c3c2)cn1 | CDPK1 | binding, competition with immobilised ligand |  | 0.5 µM | remaining binding | 100%
Cc1cc(O)c(-c2ccc([C@@H](C)CN(C)C)cc2)c2c1[nH]c(=O)c1sccc12 | Mitogen-activated protein kinase kinase kinase 1 (MAP3K1, Homo sapiens, UniProt Q13233) | enzyme activity, inhibitor |  | 0.1 µM | inhibition | 4.39%
COC(=O)[C@H](Cc1c[nH]c2ccccc12)NC(=O)COc1ccc(C)cc1 | P2RY14 | cAMP, antagonist | HEK293 | 0.1 µM | inhibition | -20%
C1=C/COCc2cc(ccc2OCCN2CCCC2)Nc2nccc(n2)-c2cccc(c2)COC/1 | CDPK1 | binding |  | 0.1 µM | remaining binding | 36%
O=C(N[C@@H](Cc1c[nH]c2ccccc12)C(=O)O)c1ccco1 | P2RY14 | cAMP, antagonist | HEK293 | 0.1 µM | inhibition | 73.6%
CCN1CCN(c2cc(N3CCN(CC)CC3)nc(NCCNc3ccnc4cc(Cl)ccc34)n2)CC1 | Nuclear receptor subfamily 4 group A member 2 | thermal stability, DSF |  | 100 µM | ΔTm | -0.12 °C
